Sampled rows, rich in hits. Any-hit rate of the full collection: about 2.4%.
STEP block = inhibitors of human striatal-enriched phosphatase STEP; actives 0.25% (n = 360,000); inhibition, % at 20 µM; recombinant STEP, OMFP fluorogenic substrate, fluorescence;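 active means inhibition at 20 µM, scaled per plate between control wells, above about 37%, limit read from the data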;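 further: 0% = DMSO with enzyme and substrate and 100% = substrate only without enzyme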
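System: STEP (striatal-enriched tyrosine phosphatase) enzyme, cell-free; medium: Bis-Tris pH 6.0 buffer with DTT, detergent; dosing: 20 µM, 1% DMSO; times: reaction 20 min, ambient temperature; detection: fluorescence, 480/540 nm; read-out basis: normalized % inhibition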
SUMO1 PPI mod = SUMO1-SIM interaction modulation | P63165 | SUMO1 binding to a labelled peptide, TR-FRET, 1 h | inhibition, % at 20 µM | actives 0.33% (n = 360,000) | AID 602429; in the data active means inhibition above about 37%
Target sequence (P63165 whole entry, looked up): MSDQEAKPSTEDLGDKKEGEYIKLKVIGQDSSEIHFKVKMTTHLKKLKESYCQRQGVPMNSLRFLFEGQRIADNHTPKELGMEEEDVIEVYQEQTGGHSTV
LMPTP inh = LMPTP (human) inhibition; P24666; recombinant LMPTP-A, OMFP fluorogenic substrate, fluorescence intensity; inhibition, % at 20 µM; actives 0.22% (n = 360,000);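 active means compounds that cut the enzyme signal by at least half of the control window in the single-dose screen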;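 further: plate controls were DMSO wells with enzyme plus substrate for no effect and substrate without enzyme for full effect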
Target sequence (P24666 whole entry, looked up): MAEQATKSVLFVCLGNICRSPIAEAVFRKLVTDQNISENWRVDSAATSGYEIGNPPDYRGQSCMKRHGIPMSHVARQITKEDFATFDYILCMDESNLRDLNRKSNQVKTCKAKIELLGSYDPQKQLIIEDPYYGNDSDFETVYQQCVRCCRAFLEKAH
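Test system: LMPTP-A phosphatase enzyme; input: 0.625 nM LMPTP-A final; reagent: OMFP substrate, 400 µM final; compound dosing: 20 µM single dose, 3% DMSO; incubation: 50 min dark incubation at room temperature; measured by: endpoint fluorescence intensity from OMFP dephosphorylation; measure: % inhibition relative to no-enzyme and uninhibited control wells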
Scp1 inh = Scp-1 (human) phosphatase inhibition; Recombinant Scp1, phosphopeptide, malachite green phosphate absorbance; inhibition, % at 20 µM; actives 0.88% (n = 340,000); Q9GZU7;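 active means inhibition above about 50% at 20 µM, limit read from the data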;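 further: plate controls were DMSO wells with enzyme for no effect and wells lacking enzyme for full effect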
Target sequence (Q9GZU7 76-261 limits assumed): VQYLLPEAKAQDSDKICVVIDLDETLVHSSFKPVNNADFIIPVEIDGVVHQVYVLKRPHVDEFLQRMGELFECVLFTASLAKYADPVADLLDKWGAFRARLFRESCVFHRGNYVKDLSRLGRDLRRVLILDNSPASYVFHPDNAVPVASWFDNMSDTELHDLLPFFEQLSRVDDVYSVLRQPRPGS
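Test system – truncated SCP-1 phosphatase (76-261aa) · Reagent – Phosphorylated 17-residue peptide substrate · Incubation – 45 min room-temperature reaction, 5 min colour, 30 min stabiliser · Detection – colorimetric phosphate reagent with accelerator and stabiliser, absorbance at 630 nm · Measure – % inhibition at 20 µM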
NadD block = blocks S. aureus nicotinate mononucleotide adenylyltransferase. purified NadD enzyme, colorimetric absorbance read-out. inhibition, % at 20 µM. actives 0.78% (n = 360,000). AID 602399; in the data active means inhibition above about 26%
DNMT1 inh = DNMT1 (human) enzyme inhibition. P26358. DNMT1 molecular beacon, Hinp1I cleavage, fluorescence. inhibition (reported as % activation of signal), % at 10 µM. actives 0.83% (n = 360,000); in the data active means inhibition above about 50%
Scp1 confirm = confirmation of human Scp-1 phosphatase inhibitors | shares compounds with Scp1 inh | recombinant SCP-1 catalytic domain, phosphate release, malachite green absorbance | inhibition, % at 20 µM | actives 61% (n = 2,500);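 further: plate controls were DMSO with enzyme for no effect and buffer wells lacking enzyme for full effect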
Scp-1 MG ctr = colorimetric interference in Scp-1 counter-screen; shares compounds with Scp1 inh; Colorimetric interference counterscreen, malachite green absorbance 630 nm; apparent inhibition (interference), % at 20 µM; 2,500 tested, under 10 active; AID 540313;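 further: compounds added after enzyme reaction finished so only phosphate colour detection is probed; plate controls were DMSO wells with completed Scp-1 reaction for no effect and substrate wells lacking enzyme for full effect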
Scp-1 Tm shift = binds human Scp-1, shifting its melting temperature; shares compounds with Scp1 inh; Recombinant SCP1, Sypro Orange thermal shift Tm; thermal shift relative to vanadate control, % at 40 µM; actives 25% (n = 1,500);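 active means substances whose mean melting-temperature shift, as a percentage of the reference inhibitor's shift, reaches about 5.3%, limit read from the data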;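 further: 0% = Tm of DMSO wells and 100% = Tm with sodium orthovanadate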
* hit, by the source's call; x = no result shown.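 How the source made its calls, unless noted: active means inhibition of at least 30% at 20 µM; inactive means the rest.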

SMILES | STEP block | SUMO1 PPI mod | LMPTP inh | Scp1 inh | NadD block | DNMT1 inh | Scp1 confirm | Scp-1 MG ctr | others
COc1ccccc1NC(=O)c1coc(=O)c(Br)c1 | 4 | 1 | 8 | 66* | 2 | 15 | 8 | -6
CCCCN(CCCC)S(=O)(=O)c1ccc(NC(=O)Cc2cccs2)cc1 | 2 | -2 | 5 | 54* | 14 | 25 | 58* | -17 | Scp-1 Tm shift=7.6*
CCn1c(N2CCN(CC(=O)c3c(C)n(C)c4ccccc34)CC2)nc2c1c(=O)[nH]c(=O)n2C | -3 | -1 | -2 | 38 | 8 | -1 | x | x
N#CCC(=O)Nc1ccc(C(=O)OCC(=O)N2CCN(C(=O)c3ccco3)CC2)cc1 | -1 | 22 | 6 | 90* | 2 | 0 | 64* | 1 | Scp-1 Tm shift=-2
O=C(O)c1ccc(-n2cc(-c3cc4ccccc4oc3=O)[nH]c2=S)cc1 | 10 | -3 | 3 | 84* | -2 | -2 | 61* | -11 | Scp-1 Tm shift=1
C/C(=N\NC(=O)c1ccccc1O)c1ccc(NC(=O)c2ccccc2)cc1 | 36 | -7 | 11 | 67* | 3 | 1 | 69* | -8 | Scp-1 Tm shift=3
CCc1ccc(OCC(=O)NNC(=O)c2ccc(NC(=O)C3CC3)cc2)cc1 | 39 | 19 | 37 | 52* | -1 | 16 | 78* | -11 | Scp-1 Tm shift=-25
Nc1c(C(=O)NCCN2CCOCC2)c2nc3ccccc3nc2n1-c1ccc2c(c1)OCO2 | 3 | -13 | 3 | -10 | 9 | -14 | x | x
NC1=NC(=O)C(CC(=O)NCc2ccccc2)S1 (centres undefined) | 0 | -5 | -1 | 3 | 1 | 4 | -13 | -9
C[C@@H]1COC(=O)[C@@H](CC(=O)OC(C)(C)C)C/C=C\C[C@@H](CC(=O)N(CCO)Cc2ccccc2)C(=O)N1 | 2 | 5 | 2 | -5 | 0 | 3 | x | x
Cc1cc(Cl)c(S(=O)(=O)NC(C(=O)O)C(C)C)cc1OCC(=O)NC1CCCCC1 (centres undefined) | 1 | 3 | -2 | 54* | 4 | -3 | 43* | -15 | Scp-1 Tm shift=0
COC(=O)[C@@]12C[C@@H](CC(=O)NCc3ccc(OC)c(OC)c3)C(=O)N(Cc3ccc4c(c3)OCO4)C1=CCC(C)(C)C2 | x | 2 | 1 | x | x | x | x | x
COc1ccc(CNC(=O)CSc2nnc3c(n2)[nH]c2ccc(OC)cc23)cc1 | 7 | 3 | 5 | 65* | 5 | 12 | 70* | -9 | Scp-1 Tm shift=-3
CCOc1ccc(CNC(=O)Cn2nc(C)c3c(C)n(-c4ccc(C)cc4)nc3c2=O)cc1 | 16 | 5 | 12 | 85* | 1 | 19 | 62* | -13 | Scp-1 Tm shift=-21
Cc1cc(C)c(S(=O)(=O)NCCSCc2ccco2)c(C)c1 | 2 | 4 | 3 | 53* | 2 | 12 | -8 | -17
COc1cc(OC)c2ccc(=O)oc2c1C(CC(=O)N1CCCC(C)C1)c1ccc2c(c1)OCO2 (centres undefined) | 6 | 2 | 3 | 56* | 7 | 46 | 54* | -9 | Scp-1 Tm shift=-3
COc1cc(/C=N/NC(=O)CSc2nc3ccccc3n2C)cc(OC)c1OC | -1 | -5 | -2 | 2 | -1 | 5 | x | x
COc1ccc(-c2noc(CNS(=O)(=O)c3ccccc3)n2)cc1 | -1 | 3 | -1 | -8 | -1 | 1 | x | x
COC(=O)c1c(NC(=O)COC(=O)[C@@H](NS(=O)(=O)c2cccc(Cl)c2)C(C)C)sc2c1CCC2 | 0 | -2 | 2 | -12 | 11 | -8 | x | x
CC(Nc1cc(N2CCN(C(=O)C(C)(C)C)CC2)ccc1[N+](=O)[O-])c1ccccc1 (centres undefined) | 3 | -19 | 6 | 53* | -4 | -4 | -21 | -24
COc1ccccc1NC(=O)Cn1c(O)c(N=NC(=O)c2ccccc2O)c2ccccc21 | 55* | -5 | 60* | 94* | 27 | 36 | 90* | 4 | Scp-1 Tm shift=3
COc1ccc(S(=O)(=O)N2CC(C(=O)O)Oc3ccc(Cl)cc32)cc1 (centres undefined) | -1 | 5 | -1 | 1 | -3 | 4 | x | x
O=c1[nH]c2cc3c(cc2cc1CN(Cc1cccnc1)Cc1nnnn1Cc1ccco1)OCCO3 | 3 | 16 | 47 | 84* | 20 | 8 | 12 | -13
COc1ccccc1NC(=O)CSC1=NCCN1 | 0 | -3 | -3 | 10 | 1 | 0 | x | x
Cc1ccc(NC(=S)NNc2ccc([N+](=O)[O-])cc2S(=O)(=O)Nc2ccccc2C(=O)O)cc1C | 6 | 7 | 5 | 4 | 13 | -22 | x | x
SMILES | STEP block | SUMO1 PPI mod | LMPTP inh | Scp1 inh | NadD block | DNMT1 inh | Scp1 confirm | Scp-1 MG ctr | others
CC(C)(C)NC(=O)C(c1ccncc1)n1c(=O)c(-c2ccccc2)nc2ccccc21 (centres undefined) | x | -14 | -1 | x | x | x | x | x
COc1cc(-c2nnc(COC(=O)c3ccc(C)o3)o2)cc(OC)c1OC | 13 | 8 | 6 | 59* | -4 | 36 | 47* | 1 | Scp-1 Tm shift=-3
Cc1cc(=O)oc(C)c1C(=O)NNC(=O)C1(C)CC1Br (centres undefined) | -3 | 9 | -2 | -1 | -1 | 1 | x | x
Cc1ccnc(NS(=O)(=O)c2ccc(N3C(=O)c4ccccc4C3=O)cc2)n1 | 0 | -18 | -1 | -3 | 1 | 0 | x | x
C=CCNC(=O)/C(C#N)=C/c1ccccc1Cl | -4 | -5 | 0 | -2 | 7 | -4 | x | x
CC(=O)c1ccc(S(=O)(=O)Nc2ccc(C(=O)NC3CC3)cc2)cc1 | -2 | 4 | 0 | 10 | -9 | 2 | x | x
CC(/C=C1\SC(=S)N(CCCC(=O)Nc2ccc(C(=O)O)c(O)c2)C1=O)=C\c1ccccc1 | x | x | x | 10 | x | x | x | x
O=S1(=O)CCC(NC(=S)Nc2ccccc2)C1 (centres undefined) | 0 | -6 | 1 | -1 | -4 | 2 | x | x
COc1ccc2c(c1OC)C(=O)OC2C1c2c(cc3c(c2OC)OCO3)CCN1C (centres undefined) | -1 | -3 | -1 | -1 | -1 | 0 | x | x
Cc1cc(Cl)ccc1NC(=O)CCC(=O)N/N=C/c1cc([N+](=O)[O-])ccc1O | 0 | -12 | 35 | 55* | 7 | -2 | 66* | -2 | Scp-1 Tm shift=0
CN1C(=O)Cc2cc(S(=O)(=O)N3CCN(c4ccc(Cl)cc4)CC3)ccc21 | 3 | 3 | 1 | 4 | 14 | 0 | x | x
